In series [1] the target is NS3h R467E. Briefly: FP-based DNA binding assay, displacement from mutant. Further details: species or system hepatitis C virus. The note with it: Cy5-dT15 displacement at EC85 of protein. A digest of the protocol:
(§1)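 Fluorescence polarization displacement using C-terminally His-tagged NS3h helicase domain mutants and wildtype. Each protein was at its EC85 from titration, with the test compound added in DMSO. Excitation 635 nm, emission 667 nm. IC50 came from dose-response fits, and Ki from Cheng-Prusoff using protein EC50 and concentration, assuming competition with DNA.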

Series [2] has as its target NS3h_H369K. The series is described as above. Details: species or system hepatitis C virus. The conditions noted are these: Cy5-dT15 displacement at EC85 of protein. A digest of the protocol:
as §1

In series [3] the test system is NS3h (wildtype). The note with it: read-out: IC50, polarization shift of a Cy5 labeled oligonucleotide; NS3h bound to Cy5-labeled DNA oligonucleotide; ref 11 (Mukherjee et al.); cited from earlier work.
For series [4], the target named is T1, NS3h (Hepatitis C virus genotype 1b, UniProt Q9WMX2). The series is described as follows: ATPase assay 2: NS3h-catalyzed ATP hydrolysis in the absence of nucleic acids. The series is classed as biochemical.
The target of series [5] is T1, NS3h. Briefly: Isothermal titration calorimetry. The series is classed as binding. An outline of the steps:
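NS3h was dialysed overnight into 25 mM MOPS pH 7.0, 1.25 mM MgCl2, 0.01% Tween 20, quantified by A280 (ε 52,360 M−1cm−1) and used at 20 μM. The test compound was 250 μM in dialysis buffer, given as 16 injections of 3 μl at 300 s intervals at 5 °C, with the first injection excluded. Baseline was zeroed on the mean of the last three injections, then fitted to an independent sites model. Three titrations were run.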
In general terms: ITC needs no label: the signal is the heat of the interaction.

The target of series [6] is NS3h_E291Q. Briefly: FP-based DNA binding assay, displacement from mutant. Further details: species or system hepatitis C virus. The note with it: Cy5-dT15 displacement at EC85 of protein. A digest of the protocol: as §1
Series [7] addresses T1, NS3h. The series is described as follows: ATPase assay 1: DNA. The series is classed as biochemical.
The target in series [8] is NS3h_D290N. Briefly: FP-based DNA binding assay, displacement from mutant. Details: species or system hepatitis C virus. The note with it: Cy5-dT15 displacement at EC85 of protein. A digest of the protocol: as §1
In series [9] the target is NS3h-dT20 complex (Hepatitis C virus genotype 1b, UniProt Q9WMX2). Briefly: DSC of pre-assembled NS3h-dT20 complex. It counts as binding. An outline of the steps: (§2)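 Where present, dT20 was at 10 μM, and the test compound was at 10 μM–5 mM. Samples were heated 20–100 °C at 1 °C/min, with a repeat scan of the same sample as baseline. Fitting used a scaled two-state model. For the NS3h-dT20 samples, Tm versus compound concentration was fitted to a dose-response equation.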

Series [10] has as its target full-length NS3 (Hepatitis C virus genotype 1b, UniProt Q9WMX2). Briefly: Studies repeated with full-length NS3 with and without NS4A. The note with it: presence and absence of NS4A.
Series [11] concerns the target T1, NS3h. The series is described as follows: Electrophoretic mobility shift assay of NS3h-Cy5-dT15 complex. It counts as binding. (In general: In EMSA bound probe runs differently from free probe, usually more slowly.)
The target in series [12] is NS3h_E493Q. The series is described as follows: FP-based DNA binding assay, displacement from mutant. Details: species or system hepatitis C virus. The conditions noted are these: Cy5-dT15 displacement at EC85 of protein. A digest of the protocol:
as §1

Series [13] addresses T1, NS3h. The series is described as follows: Differential scanning calorimetry. The series is classed as binding. The conditions noted are these: 10 μM NS3h, 300 μM ATA. An outline of the steps:
as §2

Series [14] deals with T2, NS3h (wildtype) (Hepatitis C virus (genotype 1b, con1; …, UniProt Q9WMX2 1192-1657). Briefly: ITC.
For series [15], the target named is T2, NS3h (wildtype). The series is described as follows: EMSA.

Broadly, the Ki is a dissociation constant, usually derived from enzyme kinetics or from competition with a known ligand. The low end stands for tighter binding, the high end for weaker binding. As a reminder, the Kd is the equilibrium constant for the complex coming apart. The EC50 is the concentration that produces a half-maximal response. Low readings indicate higher potency in that assay, high ones lower potency in that assay.

On to `O=C(O)C1=CC(=C(c2ccc(O)c(C(=O)O)c2)c2ccc(O)c(C(=O)O)c2)C=CC1=O` [ATA, aurintricarboxylic acid], for which the “Relative Ki (Cheng-Prusoff) compared with wildtype NS3h” value in series [1] is reported as “higher”; in series [2], “similar”; in series [6] it was “notably lower”; in series [8] it was “notably lower”; in series [12], “higher”. The IC50 in series [3] is 1400 nM; in series [11], 4000 nM. Besides, the Ki is 450 ± 150 nM in series [4] and 1400 ± 200 nM in series [7]. Further, in [5], the Kd amounted to 1300 ± 200 nM. In series [5] (20 μM NS3h titrated with 250 μM ATA, 5 °C), the “ATA monomers binding per NS3h (stoichiometry)” value was 1.5. Further, the ΔH of binding in series [5] (ITC, 5 °C) is -3.2 ± 0.14 kcal/mol. The molecule further returned a ΔS of binding in [5] (at 5 °C) of 63 J/mol K. Moreover, in series [5] (at 5 °C), the “−TΔS of binding” value is -4.18 kcal/mol. The molecule also returned a ΔG of binding in series [5] (at 5 °C, from Kd) of -7.39 ± 0.072 kcal/mol. In addition, in [9], the EC50 is about 500000 nM. Further, in series [9] (NS3h and dT20 10 μM each, dose response fit), the “Maximum decrease of Tm of NS3h-dT20 complex” value worked out at 11 ± 3 °C. For the same molecule, the “Sensitivity of full-length NS3 compared with NS3h” value in series [10] was “not noted any differences in the sensitivity”. For the same molecule, the “Change in enthalpy of unfolding (ΔΔH)” value in series [13] is -52.1 kcal/mol. Moreover, the “Increase of unfolding temperature of NS3h” value in series [13] is 8 °C.

B1: dT20 (ssDNA)
DNA: TTTTTTTTTTTTTTTTTTTT
B1: in series [14], the binding result is “binds”.

B2: Cy5-dT15 (ssDNA)
DNA: TTTTTTTTTTTTTTT
As for B2, the binding result in [15] is reported as “binds”.

These data come from paper PMC4272346 (Biochemistry, 2013).
